In experiment [1] the test system is Leishmania donovani. The experiment can be described thus: Effect on mitochondrial membrane potential in Leishmania donovani MHOM/SD/00/1S-2D promastigotes by measuring the decrease in rhodamine 123 accumulation after 14 hrs. Format: functional, organism-based. Put shortly: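 After 14 h of drug exposure at 25°C, parasites washed twice at 4°C in Hanks-glucose and loaded with rhodamine 123 (0.3 μg/ml, 5 min, 37°C). Washed again, resuspended at 2 × 10⁶ cells/ml and read by flow cytometry (ex 488/em 525 nm; 20,000 events). Geometric mean fluorescence recorded; 10 mM KCN-poisoned cells served as depolarized control.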

Experiment [2] concerns Leishmania donovani. In words: Inhibition of Leishmania donovani cytochrome c oxidase.
Experiment [3] has as its system Leishmania donovani. The experiment can be described thus: Effect on mitochondrial function in Leishmania donovani MHOM/SD/00/1S-2D promastigotes assessed as decrease in oxygen consumption at 40 uM after 14 hrs relative to control. Format: functional. Also on record: scale not given: the % may be the effect or the level left. Summed up:
(§1)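 Promastigotes incubated 14 h at 25°C with drug in RPMI-10% HIFCS at 2 × 10⁶ cells/ml. They were then washed and resuspended in respiration buffer at 10⁸ cells/ml with 5 mM succinate and 1 mg/ml BSA. Clark-electrode O₂ uptake at 25°C, given as nmol O₂/min/10⁸ cells and as % of untreated.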

For experiment [4], the system named is Leishmania donovani. In words: Decrease in intracellular ATP level in Leishmania donovani 3-Luc promastigotes assessed as decrease in luminescence relative to control. Format: functional, organism-based.
The subject of experiment [5] is Leishmania donovani. The experiment can be described thus: Effect on mitochondrial function in Leishmania donovani MHOM/SD/00/1S-2D promastigotes assessed as decrease in oxygen consumption at 10 uM after 14 hrs relative to control. Format: functional. Also on record: scale not given: the % may be the effect or the level left. Summed up:
as §1

The test system of experiment [6] is Leishmania donovani. The experiment can be described thus: Inhibition of TMPD-ascorbate-dependent oxygen consumption in digitonin-permeabilized Leishmania donovani MHOM/SD/00/1S-2D promastigotes at 25 uM after 14 hrs. Format: functional, organism-based.
For experiment [7], the system named is Leishmania donovani. The experiment can be described thus: Inhibition of Leishmania donovani cytochrome c reductase at 40 uM. Put shortly:
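Same L. donovani mitochondrial fraction (200 μg/ml protein, 0.02% TX-100, 75 mM sodium phosphate pH 7.4), with CcO first blocked by 10 mM KCN and oxidized cytochrome c as acceptor. Reaction started with 5 mM succinate; A550 change monitored. Controls lacked succinate or contained 2 μM antimycin A. HePC tested at 40 μM.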

Experiment [8] deals with Leishmania donovani. The experiment can be described thus: Effect on plasma membrane integrity in Leishmania donovani MHOM/SD/00/1S-2D promastigotes assessed as SYTOX green fluorescence at 40 uM after 14 hrs. Format: functional. Summed up: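 Cells at 2 × 10⁶/ml in RPMI-10% HIFCS given increasing drug concentrations, 14 h at 25°C. Washed twice in Hanks-glucose and stained with 1 μM SYTOX green for 5 min in the dark. Fluorescence read at ex 485/em 520 nm and expressed as % of maximal signal after 0.1% Triton X-100.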

In experiment [9] the test system is Leishmania donovani. In words: Growth inhibition of Leishmania donovani MHOM/SD/00/1S-2D promastigotes at 40 uM assessed as inhibition of MTT reduction after 14 hrs. Format: functional, organism-based. Put shortly: (§2)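 Late-exponential promastigotes at 2 × 10⁶ cells/ml in RPMI-10% HIFCS with drug, 14 h at 25°C. Washed at 4°C in Hanks-10 mM glucose, then given 0.5 mg/ml MTT for 2 h. Formazan dissolved in 10% SDS and read at 595 nm. Triplicates, at least two experiments; EC50 by Litchfield-Wilcoxon.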
In general terms: Tetrazolium assays rely on reduction of a dye to a coloured formazan, in cell work by metabolically active cells.

In experiment [10] the test system is Leishmania donovani. The experiment can be described thus: Effect on mitochondrial function in Leishmania donovani MHOM/SD/00/1S-2D promastigotes assessed as decrease in oxygen consumption at 20 uM after 14 hrs relative to control. Also on record: scale not given: the % may be the effect or the level left. Format: functional. Summed up: as §1
The subject of experiment [11] is Leishmania donovani. In words: Growth inhibition of Leishmania donovani MHOM/SD/00/1S-2D promastigotes assessed as inhibition of MTT reduction after 14 hrs. Format: functional, organism-based. Put shortly:
as §2

Experiment [12] has as its system Leishmania donovani. The experiment can be described thus: Effect on apoptosis induction in Leishmania donovani MHOM/SD/00/1S-2D promastigotes assessed as accumulation in sub-G1 phase at 20 uM after 24 hrs by propidium iodide staining.
In experiment [13] the test system is Leishmania donovani. The experiment can be described thus: Effect on oxygen consumption rate in digitonin-permeabilized Leishmania donovani MHOM/SD/00/1S-2D promastigotes assessed as decrease in state 3 respiration at 25 uM after 14 hrs. Format: functional. Also on record: scale not given: the % may be the effect or the level left.

Molecules are shown by their SMILES. Calls of active or inactive are those of the source. The rule behind the calls is not given here.

What is called inhibition is the drop in the measured response relative to a control, in per cent. Broadly, the EC50 is the midpoint of the concentration-response curve. For `CCCCCCCCCCCCCCCCOP(=O)([O-])OCC[N+](C)(C)C` [MILTEFOSINE], the Activity result is “Dose-dependent effect” in the experiment on Leishmania donovani [1]; “Dose-dependent effect” with Leishmania donovani [2]; 44.4% with Leishmania donovani [3]; 95.4% in the experiment on Leishmania donovani [5]; 10% with Leishmania donovani [8]; 75% in the experiment with Leishmania donovani [10]. In addition, the Activity in the experiment on Leishmania donovani [12] is 38%; in the experiment on Leishmania donovani [13], 40%. In addition, the result in the experiment on Leishmania donovani [4], in the experiment with Leishmania donovani [6] and in the experiment on Leishmania donovani [9] was Active. In the experiment on Leishmania donovani [7], this compound showed an inhibition of 5%. For the same compound, the EC50 in the experiment with Leishmania donovani [11] came out at 10.2 µM.

Source of the values: ChEMBL document CHEMBL1147113, “Miltefosine (hexadecylphosphocholine) inhibits cytochrome c oxidase in Leishmania donovani promastigotes” (Antimicrob Agents Chemother, 2007).
